Experimental data as given in ChEMBL document CHEMBL4513216, “Probing the Open Global Health Chemical Diversity Library for Multistage-Active Starting Points for Next-Generation Antimalarials” (ACS Infect Dis, 2020).

Assay: Toxicity liver stage against HepG2, at 10uM
Type: cell-based
Design: test concentration 10 uM, cell line HepG2-A16-CD81EGFP
Settings: human, HepG2-A16-CD81EGFP cells; read-out: INHIBITION
Summary of the method: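 Uninfected HepG2-A16-CD81EGFP cells, 3 × 10^3 per well, 1536-well, plated on prespotted compound at 10 μM final, parasite-free screening media added to match infected plates; puromycin 10 μM positive, DMSO 0.5% negative; run in parallel with 48 h PbLuc assay at 37 °C, 5% CO2; viability by CellTiter-Glo luminescence, normalized to controls.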

| Structure (SMILES) | cytotoxicity at 10 µM [%] |
| --- | --- |
| CCCS(=O)(=O)N1CC(=O)N(Cc2cccc(OC)c2OC)CC(O)C1 (centres undefined) | -12.9 |
| Cc1ccccc1SC1CCN(C(=O)C2CNC(=O)N2)CC1 (centres undefined) | -2.22 |
| Cc1cc(C(=O)NC(C)CC(=O)c2ccco2)[nH]n1 (centres undefined) | -8.17 |
| O=C(Cc1cccnc1)N1CCCC2(CCN(CC3CCOCC3)C2)C1 (centres undefined) | 2 |
| CC(C)Nc1ncccc1C(=O)NCc1ncc[nH]1 | -7.9 |
| Cc1ccc(N2C[C@@H]3CCCO[C@@H]3[C@H](N3CCCC3)C2)nn1 | 2.96 |
| COC[C@@]12CC[C@@H](N3CCOCC3)C[C@H]1CCN(c1cc(C)ccn1)C2 | -3.53 |
| Cc1ccc(C)c2c(C)c(C(=O)NCCCn3ccnn3)[nH]c12 | -0.84 |
| Cc1cnn(CC(C)NCc2cccnc2)c1 (centres undefined) | -3.3 |
| Cc1cccnc1NC(=O)c1ccc(-n2ncc(C#N)c2N)cc1 | -9.35 |
| N#Cc1cccc(OC23CCCN(CC2)C3)c1 (centres undefined) | 1.73 |
| CC(C)NC(=O)N1CCC2(C1)CN(c1ccsc1)C(=O)CN2C (centres undefined) | 1.18 |
| Cc1[nH]nc(CCC(=O)N2CCOC(CCc3ccccc3)C2)c1C (centres undefined) | -10.8 |
| COCC(NC(=O)c1cnc(-c2ccncc2)nc1)c1ccnn1C (centres undefined) | -13.1 |
| CC(C)Cc1ncc2c(n1)CN(c1cc(N)nc(N)n1)C2 | -6.27 |
| CSc1ccc(Cl)c(C(=O)N2CCCC(CNS(C)(=O)=O)C2)c1 (centres undefined) | -5.92 |
| O=C(NCC1CC1)c1cnc(-c2ccccc2)nc1 | 7.5 |
| CCC(Sc1ncc(CO)n1C)c1ccccc1 (centres undefined) | -45.3 |
| Cn1ncnc1CNc1ccc2c(c1)N(C(=O)OC(C)(C)C)CCC2 | 6.37 |
| COCCN1CCc2ncnc(OC(C)C)c2CC1 | 8.26 |
| CN(CC(N)=O)C(=O)c1cnc(-c2ccc(Cl)s2)s1 | -5.02 |
| Cc1nc2ccc(C(=O)N3CCC(COc4ccccn4)CC3)cc2[nH]1 | -8.09 |

| Structure (SMILES) | cytotoxicity at 10 µM [%] |
| --- | --- |
| Clc1cc(Cl)cc(OCCN2CCC(n3cncn3)CC2)c1 | 10.8 |
| COc1ccc(NC(=O)N2CCC(c3nnc[nH]3)CC2)cc1C | 15.8 |
| Cc1ccc(-c2nnc(CN3CCCCC3Cn3cncn3)o2)cc1 (centres undefined) | 3.84 |
| CN(CCOCC1CC1)C(=O)Nc1ccc([S+](C)[O-])c(F)c1 (centres undefined) | -1.7 |
| CCC(CO)N(Cc1cccnc1)C(=O)c1ccc(C)[nH]c1=O (centres undefined) | -3.95 |
| CN1CCC2(Cc3ccccc3CN(C(=O)c3ccc(Cl)cc3)C2)C1 (centres undefined) | -3.12 |
| CN1CCN(C(=O)[C@@H]2CCO[C@@H]3CCN(c4ncccn4)C[C@@H]32)CC1 | -4.96 |
| Cc1nn(C)c(C)c1C1COCCN1C(=O)c1ccccc1 (centres undefined) | -10.2 |
| Cc1ccc(CC(=O)N2CC[C@@H]3CN(CCN(C)C)CCO[C@@H]3C2)cc1 | 2.73 |
| CCc1nc2n(n1)CC(NCc1nc(Cc3ccccc3)no1)CC2 (centres undefined) | 1.06 |
| COc1ccc(OCc2cc(C(=O)N3CCN[C@H](C)C3)n[nH]2)c(Cl)c1 | -11.7 |
| Cc1cccc(N2CCC3(CCCN(C(=O)c4cccnc4)C3)C2)n1 (centres undefined) | 0.677 |
| O=C(CCOCc1ccccc1)NS(=O)(=O)N1CCOc2ccccc21 | 9.15 |
| c1cc(CN2CCC(c3nnc4n3CCCCC4)CC2)c2c(c1)OCO2 | -3.14 |
| O=C1NCCO[C@H]2CN(C(=O)Cc3cccs3)CC[C@@H]12 | -98.8 |
| COc1cc(CNCC(O)c2cccc(F)c2)cc2c1OCO2 (centres undefined) | -6.31 |
| O=C(NCc1ccccc1CN1CCC(O)CC1)Nc1ccccn1 | 8.52 |
| CC(=O)N(Cc1ncc(C)o1)C1CCN(CCc2cnn(C)c2)C1 (centres undefined) | 0.742 |
| CCCOc1cc(C)ccc1NC(=O)NCCC(=O)N(C)C | -13.9 |
| Cc1ncc(C(=O)N2CCCC(Cc3nccs3)C2)cn1 (centres undefined) | -2.03 |
| O=C(Nc1ccc(F)cc1)C(c1ccccc1)N1CCOCC1 (centres undefined) | -3.84 |
| CCOC[C@H]1CC[C@H]2[C@H](CCN2S(=O)(=O)Cc2ccccc2)O1 | 8.61 |

| Structure (SMILES) | cytotoxicity at 10 µM [%] |
| --- | --- |
| CC(C)C(=O)N1CCC2(COCc3cnc(-c4cccnc4)nc32)C1 (centres undefined) | -102 |
| Cc1nn(C)c(C)c1NC(=O)CNC(c1ccccc1)C1CCCC1 (centres undefined) | -0.0764 |
| Clc1cncc(N2CCN(Cc3ccon3)CC2)n1 | 6.94 |
| O=C(c1ccc(-c2nc[nH]n2)cc1)N1CCOC(C(F)(F)F)C1 (centres undefined) | -2.35 |
| Cc1nc(N2CCCC2)nc2c1CCN(C(=O)N1CCCC1)CC2 | 1.82 |
| CN1[C@H](Cn2cncn2)C[C@@H]2CN(Cc3ccsc3)CC[C@@H]21 | -118 |
| Cc1nn(C)c(C)c1CCC(=O)N1CCCC1Cn1cccn1 (centres undefined) | 1.78 |
| O=C1CSC(c2ccc(F)c(Cl)c2)c2c(n(C3CCOCC3)[nH]c2=O)N1 (centres undefined) | 3.4 |
| CN1C[C@@H](C(=O)N2CCOCC2)[C@@]2(CCc3ccccc3C(=O)N2)C1 | 9.87 |
| Cc1cnn(CC2CCCN2C(=O)c2cc3ccccc3c(=O)[nH]2)c1 (centres undefined) | -4.77 |
| O=C(CCc1ccc2c(c1)OCO2)Nc1cccnc1-n1cncn1 | 4.98 |
| CC(C)c1nccn1CCC(=O)N1CCCCC1c1ccn[nH]1 (centres undefined) | 6.16 |
| CCc1nnc(CN2CCCC(c3cc(C(N)=O)[nH]n3)C2)o1 (centres undefined) | -12.7 |
| Cc1cc(C)n(Cc2ccc(C(=O)NCCN3CCOCC3)cc2)n1 | -14.8 |
| FC(F)(F)Cn1ccnc1CN1CCOC(Cn2cccn2)C1 (centres undefined) | 0.0962 |
| CCC(=O)N1CCC2(CC1)CC(NC(=O)N(C)C)c1cc(C)ccc12 (centres undefined) | 8.39 |
| NC(=O)CN1CC2(CCC1=O)CCN(C(=O)c1ccccc1F)CC2 | 23.5 |
| CCOc1ccc(C#N)cc1NCc1cc(C)on1 | -60.8 |
| Cc1ncc(CN2CCOC(CNc3cccnn3)C2)s1 (centres undefined) | -19.8 |
| Cc1ccc(-c2cc(CNC(=O)N3CCSCC3)on2)cc1 | 2.7 |
| COCC1CCN(C(=O)c2cccc(S(=O)(=O)NCC3(C)COC3)c2)C1 (centres undefined) | 3.82 |
| O=C(CN1CCC2(CCCN(CCO)C2=O)C1)NCCc1ccccc1 (centres undefined) | 0.174 |

| Structure (SMILES) | cytotoxicity at 10 µM [%] |
| --- | --- |
| c1ccc(-c2nc(CNCCn3cccn3)cs2)nc1 | -21.1 |
| COc1ccc(CCN2CCCC(CN(C)Cc3[nH]cnc3C)C2)cc1 (centres undefined) | -11.7 |
| O=C(c1cc(C2CC2)on1)N1C[C@@H]2COC[C@]2(COc2cccnc2)C1 | -89.7 |
| Cc1cc(C)n(C2CN(CC(=O)NCC(C)(C)N3CCOCC3)C2)n1 | -3.42 |
| CC1(C)CC(N2CCN(C3CCCC3)C(CCO)C2)CC(C)(C)C1 (centres undefined) | -7.19 |
| CCN1CC2(CC1=O)CN(Cc1ccco1)CCN(C(=O)C(C)C)C2 (centres undefined) | -4.51 |
| COc1ccc(NC(=O)c2ccc[nH]2)c(N2CCN(C(C)=O)CC2)n1 | -11.2 |
| O=C(c1cn2cc(Cl)cnc2n1)N1CCOCC(O)(CN2CCCC2)C1 (centres undefined) | -8.42 |
| CCc1noc(C(C)N2CCN(Cc3nc(C)c(C)o3)CC2)n1 (centres undefined) | -1.71 |
| COc1c(C(=O)N2CCC(CSc3ccccc3)C2)c(C)nn1C (centres undefined) | 25.6 |
| COc1ccc(CCCC(=O)NCc2c(C)noc2C)cc1F | -6.35 |
| CC(C)COCc1cncc2c1CCN(C(=O)c1cscn1)C2 | -108 |
| Cc1cnc(C)c(N2CCN(CCCc3[nH]nc(C)c3C)CC2)n1 | -10 |
| CCOc1ccc(C(=O)CCC(=O)N(C)Cc2cnccn2)cc1C | 1.39 |
| O=C(NCCCn1ccnc1)C1CCC(=O)N1Cc1cccs1 (centres undefined) | -4.94 |
| COC[C@@]12CCO[C@@H]1CCN(C(=O)Cc1ccc(C)cc1)C2 | 1.47 |
| Cc1nc2cc(CNC(=O)C3CC(=O)N(C4CCCC4)C3)ccc2n1C (centres undefined) | -2.37 |
| COc1cc(CNC(=O)N2CCCC2c2cc(C)no2)ccn1 (centres undefined) | 1.95 |
| Cc1ccc(CN2C[C@@H](C(=O)O)[C@H](c3cccnc3)C2)s1 | 4.17 |
| Cc1nc2c(c(N3C[C@@H](C)[C@@](C)(O)C3)n1)CCC2 | 9.74 |
| Cc1c[nH]nc1C1CCN(C(=O)C2CCCC2)C1 (centres undefined) | 0.631 |
| O=C1NCc2ccccc2CC12CCN(Cc1c(F)cccc1Cl)C2 (centres undefined) | 11.2 |

| Structure (SMILES) | cytotoxicity at 10 µM [%] |
| --- | --- |
| CCCN(Cc1ccccn1)Cc1ccccc1OC | -43.3 |
| O=C(NCc1ccco1)c1nn(C2CCS(=O)(=O)C2)c2c1CCCC2 (centres undefined) | -11 |
| COCCCN(C)c1nc(-c2ccncc2)nc(C)c1C | 2.8 |
| O=C(c1ccc(Br)cc1F)N1CCc2ccncc21 | -1.16 |
| CC1CCN(CC(O)CNc2ccc(Cl)cn2)CC1 (centres undefined) | 17.2 |
| O=C(Nc1ccc(F)cc1-c1nc(C2CC2)no1)N1CC[C@@H](O)C1 | -1.54 |
| Cc1cc(C(=O)N2CCc3nc4sc(C)cc4c(=O)n3CC2)on1 | -16.2 |
| CCn1cnnc1CNC(=O)N1CCC(OCc2ccccc2)CC1 | -5.26 |
| Fc1cccc(CN2CCC3(CCCN3c3ncccn3)CC2)c1 | 3.62 |
| CN1CCN(C(=O)c2cc(NC(=O)c3ccccc3)n(C)n2)CC1 | 4.07 |
| COc1ccc(C(C(=O)O)N2CCC(Cn3cccn3)CC2)c(OC)n1 (centres undefined) | -9.46 |
| CS(=O)(=O)N1CCCC1C(=O)Nc1cnc2n1CCCC2 (centres undefined) | 2.72 |
| CCc1nc(C2CCCN2CCCS(N)(=O)=O)no1 (centres undefined) | -6.66 |
| O=C(c1cc(Cl)c[nH]1)N1CCCC(c2cc(C(F)(F)F)[nH]n2)C1 (centres undefined) | 18 |
| CC(C)=CCN1CCN(Cc2ncc[nH]2)[C@H]2CS(=O)(=O)C[C@H]21 | 5.44 |
| c1cnc(N2CCOC3(CCN(CC4CCCCC4)CC3)C2)nc1 | 0.256 |
| CN(Cc1nccn1C)c1ccc(-c2nccn2C)nn1 | -6.45 |
| Cc1noc(C)c1CN1C[C@@H]2COC[C@H](C(=O)N3CCOCC3)[C@@H]2C1 | -70 |
| Cc1nc(-c2ccccc2)sc1CNC(=O)c1ccc(=O)n(C)c1 | -6.09 |
| CC(NC(=O)Cc1cccs1)c1nnc2n1CCC2 (centres undefined) | -7.56 |
| CN(C(=O)CCNC(=O)C1COc2ccccc21)c1ccccc1 (centres undefined) | -7.53 |
